Results published in article PMC6282443 (Journal of Enzyme Inhibition and Medicinal Chemistry, 2018).
Entries after “also recorded” stand apart in the source; their conditions may differ. Where two headings read alike, the source gives them in different places.

Legend:
[1] = tested on: T790M/L858R double mutant over wild-type EGFR; settings: cited from earlier work
A549 cells [2] = assay: Cell cycle distribution by flow cytometry; type: cell-based, human
HepG2 cells = assay: MTT anti-proliferative assay, HepG2; type: cell-based, human; settings: read-out: Anti-proliferative activity IC50, HepG2
A549 cells [3] = assay: cells; type: cell-based, human; settings: read-out: Anti-proliferative activity IC50, A549
MCF-7 cells = assay: MTT anti-proliferative assay, MCF-7; type: cell-based, human; settings: read-out: Anti-proliferative activity IC50, MCF-7
A549 cells [4] = assay: Annexin V-FITC/PI apoptosis assay by flow cytometry; type: cell-based, human; settings: A549, 2.5 μM, 48 h; untreated control 12.18%
Method in brief: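 A549 cells seeded at 1 × 10^6 cells/well in RPMI 1640 and exposed to test compound for 48 h. Cells stained with Annexin V-FITC and propidium iodide for 30 min at 4 °C in the dark, then analysed by flow cytometry to give quadrant populations.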

A549 cells [5] = assay: Acridine orange; type: cell-based, human; settings: A549, AO single staining
H1975 cells = type: cell-based, human

## C=CC(=O)Nc1cc(Nc2nccc(-c3cn(C)c4ccccc34)n2)c(OC)cc1N(C)CCN(C)C [AZD9291]
[1]
  selectivity for the T790M/L858R double mutant over wild-type EGFR: 200 fold

## O=C(N/N=C/c1cnc(N2CCCC2)nc1)Nc1cc2c(Nc3ccc(F)c(Cl)c3)ncnc2cc1O[C@H]1CCOC1 [Compound 14, (S,E)-N-(4-((3-chloro-4-fluorophenyl)amino)-7-((tetrahydrofuran-3-yl)oxy)quinazolin-6-yl)-2-((2-(pyrrolidin-1-yl)pyrimidin-5-yl)methylene)hydrazine-1-carboxamide]
A549 cells [2]; A549
  cell cycle arrest phase (in words): S phase arrest; also recorded: arrested the cell cycle at the S phase
A549 cells [2]; A549, 2.5 μM
  proportion of cells in S phase: 50.68%
A549 cells [2]; A549, 2.5 μM, control 26.57%
  proportion of cells in G0/G1 phase: 23.62%
A549 cells [2]; A549, 2.5 μM, control 29.4%
  proportion of cells in G2/M phase: 25.7%
A549 cells [2]; A549, 25 μM, 48 h, DMSO 26.57
  G0/G1 (%): 23.62%
A549 cells [2]; A549, 25 μM, 48 h, DMSO 29.40
  G2/M (%): 25.70%
A549 cells [2]; A549, 25 μM, 48 h, DMSO 44.03
  S (%): 50.68%
HepG2 cells; Homo sapiens, HepG2, 72 h
  IC50: 4.63 ± 0.36 µM
A549 cells [3]; Homo sapiens, A549, 72 h
  IC50: 5.9 ± 0.25 µM
MCF-7 cells; Homo sapiens, MCF7, 72 h
  IC50: 2.37 ± 0.34 µM
A549 cells [4]
  apoptotic cells (early + late): 34.9%
A549 cells [5]
  induction of A549 cell apoptosis by AO staining (in words): can induce A549 cell apoptosis
H1975 cells; versus HepG2, A549, MCF-7
  selectivity for H1975 cells (in words): slight selectivity

## (S,E)-N-(4-((3-chloro-4-fluorophenyl)amino)-7-((tetrahydrofuran-3-yl)oxy)quinazolin-6-yl)-2-(4-(3-(diethylamin o)propoxy)benzylidene)hydrazine-1-carboxamide [Compound 49]
HepG2 cells; HepG2, MTT, 72 h
  IC50: 5.04 ± 0.64 µM
A549 cells [3]; A549, MTT, 72 h
  IC50: 9.48 ± 0.86 µM
MCF-7 cells; MCF-7, MTT, 72 h
  IC50: 6.21 ± 0.68 µM
H1975 cells; H1975, MTT
  inhibitory activity against H1975 cells (in words): poorer cellular activity
H1975 cells; read-out: Anti-proliferative activity IC50, H1975, H1975, MTT, 72 h
  IC50: 32.8 ± 1.27 µM
